Results reported in PMC3724457 (Cellular and molecular life sciences : CMLS, 2009).
Numbering of substitutions follows the chain as printed. Read-outs that look alike come from different tables or passages of the source. *1 amine or outer side, *2 acyl side, *3 side chain or, on linkers, in order; H or OH if unused. Where a SMILES comes first, the peptide text is derived from it. Bridges are numbered along the chain shown (N, C = ends). Roman numbers before positions name the chains, in order. [ ]: non-standard residue; d: D form. Actinocin(9to1) = Cc1c2oc3c(C)ccc(C(=O)[*:1])c3nc-2c(C(=O)[*:2])c(N)c1=O; NMeV = CN[C@H](C(=O)O)C(C)C; Sar = CNCC(=O)O

B1: GST-ZO1-PDZ2 WT (domain or fragment, human)
chain: KVTLVKSRKNEEYGLRLASHIFVKEISQDSLAARDGNIQEGDVVLKINGTVTENMSLTDAKTLIERSKGKLKMVVQRDE

What was measured:
GST-ZO1-PDZ1–3 = assay: Lipid-overlay assay; type: binding, human; conditions: PIP strips, not quantitative, no membrane environment
How it was run: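 A GST-fused human ZO-1 PDZ1–3 construct was overlaid on nitrocellulose membranes carrying immobilised phospholipids, following the manufacturer's protocol. GST served as negative control and the GST-PH domain of LL5α as positive control. Lipids were not in a membrane environment, and the readout is qualitative.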

[1] = system: GST-ZO2-PDZ2 WT binding to Cx43 peptide; assay: Pull-down competition by phospholipids; set-up: species or system mouse; conditions: 3 µg GST-ZO2-PDZ2 WT preincubated with phospholipid liposomes
How it was run: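 3 μg GST-ZO-2 PDZ2 WT was preincubated with phospholipid liposomes at increasing concentrations. It was then pulled down with Cx43 C-terminal 20-mer peptide coupled to CNBr-activated Sepharose 4B at 5–7 mg/ml.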

[2] = target: Connexin43 (Homo sapiens) (UniProt P17302); conditions: cited from earlier work
GST-ZO1-PDZ2 [3] = assay: Kinetic SPR measurements; type: binding, human; conditions: 1 µM protein, POPC/POPE/POPS/PtdInsP (37:40:20:3) vesicles, 20 mM HEPES pH 7.4, 0.16 M KCl
How it was run: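 GST-fused PDZ2 was expressed in E. coli BL21(DE3) with IPTG induction at 37°C for 4 h, then purified on glutathione-Sepharose. Active sensor surface carried PtdInsP-containing vesicles and the control surface carried POPC/POPE (60:40) vesicles, both from 0.4 mg/ml lipid solution and loaded to equal RU. Seven PtdInsP species were compared. Kinetic data gave relative membrane affinity only; no Kd was derived.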

GST-ZO1-PDZ2 [4] = assay: ELISA PtdInsP binding assay; set-up: species or system human; conditions: ELISA on PIP plates, absorbance 450 nm, n=3, protein 10 nM, 1 h room temperature
How it was run: (§1)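 GST-fusion PDZ2 domains (ZO-1 human, ZO-2 mouse) or GST-PH domain of PLC-δ1 (positive control) at 10 nM, with GST as negative control, were incubated 1 h at room temperature on preblocked PtdInsP-coated plates. Wells were washed three times with PBS/0.1% Tween-20, then probed 1 h at room temperature with HRP-anti-GST. Detection used TMB substrate with absorbance at 450 nm; mean ± SD, n = 3.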

GST-ZO2-PDZ2 = assay: ELISA PtdInsP binding assay; set-up: species or system mouse; conditions: ELISA on PIP plates, absorbance 450 nm, n=3, protein 10 nM, 1 h room temperature
How it was run: as §1

[5] = target: Connexin43 (Homo sapiens) (UniProt P17302); conditions: cited from earlier work; remark: listed apart in the source
ZO-1 PDZ2 R219A [6] = target: ZO-1 PDZ2 R219A (Homo sapiens, UniProt Q07157, R219A); assay: ITC peptide binding
Chain of ZO-1 PDZ2 R219A (Homo sapiens, UniProt Q07157, R219A) (Q07157 186-264 R219A limits assumed): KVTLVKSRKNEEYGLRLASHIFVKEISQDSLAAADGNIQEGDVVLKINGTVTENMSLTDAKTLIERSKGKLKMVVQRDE
How it was run: (§2)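 Each PDZ2 domain, wild type or point mutant, was held at 20 μM in 20 mM HEPES, 150 mM NaCl, pH 7.5, degassed. It was titrated with 20 × 15 μl injections of 200 μM Cx43 C-terminal 20-mer peptide, stirred at 250 rpm, with 5 min between injections. Peptide-into-buffer dilution heat was subtracted, and integrated data were fitted to a binding model. Representative of duplicate runs.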

ZO-1 PDZ2 R201A = ZO-1 PDZ2 R201A (Homo sapiens, UniProt Q07157, R201A); assay: ITC peptide binding
Chain of ZO-1 PDZ2 R201A (Q07157 186-264 R201A limits assumed): as the sequence (Q07157 186-264 R219A limits assumed) above, with R16A, A34R counted along it
How it was run: as §2

ZO-1 PDZ2 R193A [7] = target: ZO-1 PDZ2 R193A (Homo sapiens, UniProt Q07157, R193A); assay: ITC peptide binding
Chain of ZO-1 PDZ2 R193A (Homo sapiens, UniProt Q07157, R193A) (Q07157 186-264 R193A limits assumed): as the sequence (Q07157 186-264 R219A limits assumed) above, with R8A, A34R counted along it
How it was run: as §2

ZO-1 PDZ2 K246A = ZO-1 PDZ2 K246A (Homo sapiens, UniProt Q07157, K246A); assay: ITC peptide binding
Chain of ZO-1 PDZ2 K246A (Q07157 186-264 K246A limits assumed): as the sequence (Q07157 186-264 R219A limits assumed) above, with A34R, K61A counted along it
How it was run: as §2

ZO-1 PDZ2 K194A [8] = target: ZO-1 PDZ2 K194A (Homo sapiens, UniProt Q07157, K194A); assay: ITC peptide binding
Chain of ZO-1 PDZ2 K194A (Homo sapiens, UniProt Q07157, K194A) (Q07157 186-264 K194A limits assumed): as the sequence (Q07157 186-264 R219A limits assumed) above, with K9A, A34R counted along it
How it was run: as §2

nuclear speckles = conditions: transcriptional inhibition; ref [39]; cited from earlier work
GST-ZO2-PDZ2 WT (mouse) = assay: SEC
[9] = target: Connexin 43 (Cx43) C-terminal peptide; assay: ITC
SEC = target: the molecule itself; assay: SEC
ZO-1 PDZ2 R193A [10] = target: T1, ZO-1 PDZ2 R193A (human, UniProt Q07157 186-264, R193A); assay: ITC
T1 sequence: B1 chain with R8A

ZO-1 PDZ2 R219A [11] = target: T2, ZO-1 PDZ2 R219A (human, UniProt Q07157 186-264, R219A); assay: ITC
T2 sequence: B1 chain with R34A

GST-ZO1-PDZ2 WT = target: B1; assay: ITC
ZO-1 PDZ2 K253A = target: T3, ZO-1 PDZ2 K253A (human, UniProt Q07157 186-264, K253A); assay: ITC
T3 sequence: B1 chain with K68A

ZO-1 PDZ2 R251AK253A = target: T4, ZO-1 PDZ2 R251AK253A (human, UniProt Q07157 186-264, R251A | K253A); assay: ITC
T4 sequence: B1 chain with R66A, K68A

ZO-1 PDZ2 R251A = target: T5, ZO-1 PDZ2 R251A (human, UniProt Q07157 186-264, R251A); assay: ITC
T5 sequence: B1 chain with R66A

ZO-1 PDZ2 K194A [12] = target: T6, ZO-1 PDZ2 K194A (human, UniProt Q07157 186-264, K194A); assay: ITC
T6 sequence: B1 chain with K9A

For phosphatidylinositol [PtdIns], the lipid binding (GST-ZO1-PDZ1–3) was “bound non-selectively”.

In the case of phosphatidylserine [PS], the lipid binding (GST-ZO1-PDZ1–3) is reported as “bound non-selectively” and the “inhibition of association of GST-ZO2-PDZ2 with the Cx43 peptide” value (“inhibition” below) [1] is reported as “no effect”.

For ZO-2 PDZ2 (from UniProt Q9UDY2), the Kd [2] is listed as 391 µM.

For phosphatidic acid [PA], the lipid binding (GST-ZO1-PDZ1–3) was “bound non-selectively”.

With PtdIns(3,5)P2 the “PtdInsP selectivity (relative binding)” value (GST-ZO1-PDZ2 [3]) was “followed by PtdIns(3,4,5)P3, PtdIns(4,5)P2 and PtdIns(3,5)P2”.

In the case of PtdIns(3,4)P2, the “PtdInsP selectivity (relative binding)” value (GST-ZO1-PDZ2 [3]) is reported as “slight preference”, the “PtdInsP binding as compared to PtdIns(4,5)P2 or PtdIns(3,5)P2” value (GST-ZO1-PDZ2 [4]) is reported as “slightly stronger” and the “PtdInsP binding as compared to PtdIns(4,5)P2 or PtdIns(3,5)P2” value (GST-ZO2-PDZ2) is reported as “slightly stronger”. The “inhibition” value [1] was “inhibited association”.

For PtdIns(3,4,5)P3, the “PtdInsP selectivity (relative binding)” value (GST-ZO1-PDZ2 [3]) was “followed by PtdIns(3,4,5)P3, PtdIns(4,5)P2 and PtdIns(3,5)P2”, the “PtdInsP binding as compared to PtdIns(4,5)P2 or PtdIns(3,5)P2” value (GST-ZO1-PDZ2 [4]) was “slightly stronger” and the “PtdInsP binding as compared to PtdIns(4,5)P2 or PtdIns(3,5)P2” value (GST-ZO2-PDZ2) was “slightly stronger”. The “inhibition” value [1] was “inhibited association”.

In the case of ZO-1 PDZ2 (from UniProt Q07157), the Kd [5] is listed as 15.5 µM.

In the case of “NH2.PSSRASSRASSRPRPDDLEI.OH [Connexin43 peptide]”, the “effect of mutation on peptide binding” value (ZO-1 PDZ2 R219A [6]) is reported as “no effect”, the “binding to the Cx43 peptide” value (ZO-1 PDZ2 R201A) is reported as “no significant binding” and the “effect of mutation on peptide affinity” value (ZO-1 PDZ2 R193A [7]) is reported as “little effect”. The “binding to the Cx43 peptide” value (ZO-1 PDZ2 K246A) was “no significant binding” and the “effect of mutation on peptide affinity” value (ZO-1 PDZ2 K194A [8]) was “little effect”.

For `Cc1c2oc3c(C)ccc(C(=O)N[C@@H]4C(=O)N[C@H](C(C)C)C(=O)N5CCC[C@H]5C(=O)N(C)CC(=O)N(C)[C@@H](C(C)C)C(=O)O[C@@H]4C)c3nc-2c(C(=O)N[C@@H]2C(=O)N[C@H](C(C)C)C(=O)N3CCC[C@H]3C(=O)N(C)CC(=O)N(C)[C@@H](C(C)C)C(=O)O[C@@H]2C)c(N)c1=O` [actinomycin D] (I: T[dV]P[Sar][NMeV] / II: T[dV]P[Sar][NMeV]; ester I:1-I:C, II:1-II:C; linker I:N-II:N via Actinocin(9to1)), the speckle protein distribution (nuclear speckles) is given as “fewer and/or abnormally large clusters”.

GST-ZO2-PDZ2 WT (domain or fragment) showed a stoichiometry N (GST-ZO2-PDZ2 WT (mouse)) of 2 and a Kd [9] of 9.9 µM.

With “Phosphatidylinositol 4,5-bisphosphate [PtdIns(4,5)P2]” the “PtdInsP selectivity (relative binding)” value (GST-ZO1-PDZ2 [3]) was “followed by PtdIns(3,4,5)P3, PtdIns(4,5)P2 and PtdIns(3,5)P2”.

With B1 the “stoichiometry N” value (SEC) was 2.

With PSSRASSRASSRPRPDDLEI [Connexin 43 (Cx43) C-terminal peptide] the Kd (ZO-1 PDZ2 R193A [10]) was 11 ± 2.1 µM, the Kd (ZO-1 PDZ2 R219A [11]) was 11 ± 1.6 µM and the Kd (GST-ZO1-PDZ2 WT) was 9.9 ± 1.3 µM. The Kd (ZO-1 PDZ2 K253A) was 22 ± 3.6 µM, the Kd (ZO-1 PDZ2 R251AK253A) was 21 ± 3.2 µM and the Kd (ZO-1 PDZ2 R251A) was 19 ± 3.4 µM. For the same molecule, the Kd (ZO-1 PDZ2 K194A [12]) was 12 ± 1.6 µM.
